This note sets out measurements from ChEMBL document CHEMBL1154229 (Bioorg Med Chem Lett, 2009).

A word on the IC50: it is the concentration at which inhibition is half-maximal.

In one assay the target is Cytochrome P450 2C9 (Homo sapiens, UniProt P11712). Briefly: Inhibition of CYP2C9. It counts as ADME.
For assay [1], the target named is T1, Bifunctional epoxide hydrolase 2 (Rattus norvegicus, UniProt P80299).
T1 sequence (P80299 whole entry): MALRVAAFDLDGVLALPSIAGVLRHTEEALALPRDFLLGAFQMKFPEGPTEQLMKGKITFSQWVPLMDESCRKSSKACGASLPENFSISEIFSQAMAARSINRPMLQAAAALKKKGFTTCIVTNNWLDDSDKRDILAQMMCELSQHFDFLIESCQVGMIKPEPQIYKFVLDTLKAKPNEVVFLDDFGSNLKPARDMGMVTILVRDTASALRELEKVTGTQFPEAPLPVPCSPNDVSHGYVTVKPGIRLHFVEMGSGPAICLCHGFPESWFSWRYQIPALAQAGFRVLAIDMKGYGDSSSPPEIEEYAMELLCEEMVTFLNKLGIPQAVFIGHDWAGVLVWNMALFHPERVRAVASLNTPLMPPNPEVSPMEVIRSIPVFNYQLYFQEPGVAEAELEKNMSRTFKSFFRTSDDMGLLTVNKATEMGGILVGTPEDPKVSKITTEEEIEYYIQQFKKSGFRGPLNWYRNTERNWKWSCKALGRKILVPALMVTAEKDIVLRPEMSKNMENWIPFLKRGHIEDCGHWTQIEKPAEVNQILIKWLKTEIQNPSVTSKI
In words: Inhibition of rat soluble epoxide hydrolase.

The target of a further assay is Cytochrome P450 2D6 (Homo sapiens, UniProt P10635). In words: Inhibition of CYP2D6. Type of assay: ADME.
Cytochrome P450 2D6, sequence (P10635 whole entry): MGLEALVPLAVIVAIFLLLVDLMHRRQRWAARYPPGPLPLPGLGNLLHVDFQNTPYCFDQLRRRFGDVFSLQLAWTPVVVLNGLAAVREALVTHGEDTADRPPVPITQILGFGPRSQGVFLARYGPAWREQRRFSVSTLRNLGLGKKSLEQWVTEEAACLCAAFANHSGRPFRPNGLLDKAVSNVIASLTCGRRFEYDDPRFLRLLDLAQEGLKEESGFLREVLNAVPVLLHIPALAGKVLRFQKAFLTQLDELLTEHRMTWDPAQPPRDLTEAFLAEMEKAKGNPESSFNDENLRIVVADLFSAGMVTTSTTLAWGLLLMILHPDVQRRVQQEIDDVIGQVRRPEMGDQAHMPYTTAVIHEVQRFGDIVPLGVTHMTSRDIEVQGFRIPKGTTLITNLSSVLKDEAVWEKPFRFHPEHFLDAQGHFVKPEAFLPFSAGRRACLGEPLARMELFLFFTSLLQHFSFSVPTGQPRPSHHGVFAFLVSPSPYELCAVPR
The target of the next assay is Cytochrome P450 3A4 (Homo sapiens, UniProt P08684). Briefly: Inhibition of CYP3A4. Type of assay: ADME.
Cytochrome P450 3A4, sequence (P08684 whole entry): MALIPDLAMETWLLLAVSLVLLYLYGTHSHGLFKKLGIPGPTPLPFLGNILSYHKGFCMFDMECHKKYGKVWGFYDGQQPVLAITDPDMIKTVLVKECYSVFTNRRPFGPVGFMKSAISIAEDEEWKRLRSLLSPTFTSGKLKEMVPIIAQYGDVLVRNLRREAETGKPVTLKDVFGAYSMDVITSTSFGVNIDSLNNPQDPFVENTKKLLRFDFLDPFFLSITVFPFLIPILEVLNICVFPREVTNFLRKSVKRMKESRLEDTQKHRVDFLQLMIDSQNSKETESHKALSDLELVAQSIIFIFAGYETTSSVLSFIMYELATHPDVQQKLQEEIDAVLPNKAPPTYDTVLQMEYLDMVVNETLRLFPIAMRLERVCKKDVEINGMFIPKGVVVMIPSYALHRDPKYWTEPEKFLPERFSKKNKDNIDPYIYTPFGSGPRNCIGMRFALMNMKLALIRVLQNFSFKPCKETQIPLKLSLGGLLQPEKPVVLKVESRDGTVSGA
Assay [2] has as its target T2, Bifunctional epoxide hydrolase 2 (Homo sapiens, UniProt P34913).
T2 sequence (P34913 whole entry): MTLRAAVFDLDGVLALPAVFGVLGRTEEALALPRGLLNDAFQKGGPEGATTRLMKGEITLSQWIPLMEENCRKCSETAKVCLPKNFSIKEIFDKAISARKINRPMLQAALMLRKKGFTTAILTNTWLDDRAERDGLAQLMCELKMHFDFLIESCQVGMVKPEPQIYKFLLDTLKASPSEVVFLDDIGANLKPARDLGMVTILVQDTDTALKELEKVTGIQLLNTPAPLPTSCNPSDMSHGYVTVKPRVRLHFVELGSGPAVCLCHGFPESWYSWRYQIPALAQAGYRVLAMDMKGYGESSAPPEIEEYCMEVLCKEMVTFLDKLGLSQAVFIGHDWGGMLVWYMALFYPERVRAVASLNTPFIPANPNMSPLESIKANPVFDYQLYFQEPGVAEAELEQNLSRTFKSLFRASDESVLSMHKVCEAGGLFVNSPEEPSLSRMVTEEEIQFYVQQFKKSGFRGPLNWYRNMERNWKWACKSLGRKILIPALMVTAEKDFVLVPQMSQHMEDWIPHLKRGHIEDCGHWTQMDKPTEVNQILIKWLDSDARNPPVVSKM
Briefly: Inhibition of human soluble epoxide hydrolase.

In assay [3] the target is Sodium channel protein type 5 subunit alpha (Homo sapiens, UniProt Q14524). Briefly: Inhibition of Nav1.5 channel.
Sodium channel protein type 5 subunit alpha, sequence (Q14524 whole entry): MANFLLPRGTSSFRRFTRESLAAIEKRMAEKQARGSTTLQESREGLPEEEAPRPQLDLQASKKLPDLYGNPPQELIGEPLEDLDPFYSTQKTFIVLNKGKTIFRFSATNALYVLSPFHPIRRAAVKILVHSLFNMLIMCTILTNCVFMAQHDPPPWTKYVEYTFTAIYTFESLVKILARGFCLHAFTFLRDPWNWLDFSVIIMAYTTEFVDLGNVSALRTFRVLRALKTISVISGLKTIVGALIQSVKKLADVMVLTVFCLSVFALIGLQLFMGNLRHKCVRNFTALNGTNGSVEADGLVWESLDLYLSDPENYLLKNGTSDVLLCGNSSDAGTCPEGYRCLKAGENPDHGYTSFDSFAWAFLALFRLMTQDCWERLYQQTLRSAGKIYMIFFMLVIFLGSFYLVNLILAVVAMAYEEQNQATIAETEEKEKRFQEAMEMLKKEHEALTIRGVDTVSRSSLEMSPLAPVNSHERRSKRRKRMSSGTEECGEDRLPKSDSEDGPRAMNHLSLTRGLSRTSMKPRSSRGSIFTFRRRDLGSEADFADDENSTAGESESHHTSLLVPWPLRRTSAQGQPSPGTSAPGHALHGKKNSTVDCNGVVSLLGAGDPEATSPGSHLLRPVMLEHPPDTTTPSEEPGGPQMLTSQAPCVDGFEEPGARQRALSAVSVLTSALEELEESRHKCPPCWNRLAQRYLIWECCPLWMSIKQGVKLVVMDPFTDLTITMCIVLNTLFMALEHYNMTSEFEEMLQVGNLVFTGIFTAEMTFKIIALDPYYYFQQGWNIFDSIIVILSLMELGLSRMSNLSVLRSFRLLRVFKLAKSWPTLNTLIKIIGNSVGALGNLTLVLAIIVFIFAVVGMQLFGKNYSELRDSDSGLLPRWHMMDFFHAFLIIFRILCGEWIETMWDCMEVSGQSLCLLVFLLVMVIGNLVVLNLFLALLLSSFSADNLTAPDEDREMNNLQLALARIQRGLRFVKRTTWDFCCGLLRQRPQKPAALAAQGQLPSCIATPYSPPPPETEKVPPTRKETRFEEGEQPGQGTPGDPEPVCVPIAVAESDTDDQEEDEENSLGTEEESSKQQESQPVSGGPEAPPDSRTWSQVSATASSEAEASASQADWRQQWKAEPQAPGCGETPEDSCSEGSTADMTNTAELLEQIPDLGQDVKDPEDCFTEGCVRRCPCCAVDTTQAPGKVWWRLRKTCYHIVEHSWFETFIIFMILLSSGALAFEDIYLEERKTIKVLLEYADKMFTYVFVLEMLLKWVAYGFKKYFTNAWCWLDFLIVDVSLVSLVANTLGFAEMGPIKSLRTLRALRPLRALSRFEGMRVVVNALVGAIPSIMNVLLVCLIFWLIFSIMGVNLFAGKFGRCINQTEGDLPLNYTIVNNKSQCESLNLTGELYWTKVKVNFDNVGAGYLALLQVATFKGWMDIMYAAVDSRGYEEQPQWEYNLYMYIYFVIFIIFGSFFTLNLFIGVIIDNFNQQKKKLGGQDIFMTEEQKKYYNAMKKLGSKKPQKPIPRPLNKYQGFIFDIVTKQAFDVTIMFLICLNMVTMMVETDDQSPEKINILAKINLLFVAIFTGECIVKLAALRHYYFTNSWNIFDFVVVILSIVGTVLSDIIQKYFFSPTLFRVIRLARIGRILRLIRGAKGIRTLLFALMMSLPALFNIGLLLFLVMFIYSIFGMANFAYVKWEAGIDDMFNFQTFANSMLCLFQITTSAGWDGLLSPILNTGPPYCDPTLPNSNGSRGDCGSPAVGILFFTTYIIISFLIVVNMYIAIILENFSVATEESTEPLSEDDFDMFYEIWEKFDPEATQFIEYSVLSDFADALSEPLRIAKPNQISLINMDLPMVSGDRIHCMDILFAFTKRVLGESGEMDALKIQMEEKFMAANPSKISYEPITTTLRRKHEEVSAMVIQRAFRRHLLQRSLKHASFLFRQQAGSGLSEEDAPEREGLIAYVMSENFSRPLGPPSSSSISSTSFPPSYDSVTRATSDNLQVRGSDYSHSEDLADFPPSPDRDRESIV
Assay [4] in a line: Inhibition of potassium channel IKr.
The target in the next assay is L-type calcium channel. In words: Inhibition of calcium channel diltiazem binding site.
The target of another assay is T3, Epoxide hydrolase 1 (Homo sapiens, UniProt P07099).
T3 sequence (P07099 whole entry): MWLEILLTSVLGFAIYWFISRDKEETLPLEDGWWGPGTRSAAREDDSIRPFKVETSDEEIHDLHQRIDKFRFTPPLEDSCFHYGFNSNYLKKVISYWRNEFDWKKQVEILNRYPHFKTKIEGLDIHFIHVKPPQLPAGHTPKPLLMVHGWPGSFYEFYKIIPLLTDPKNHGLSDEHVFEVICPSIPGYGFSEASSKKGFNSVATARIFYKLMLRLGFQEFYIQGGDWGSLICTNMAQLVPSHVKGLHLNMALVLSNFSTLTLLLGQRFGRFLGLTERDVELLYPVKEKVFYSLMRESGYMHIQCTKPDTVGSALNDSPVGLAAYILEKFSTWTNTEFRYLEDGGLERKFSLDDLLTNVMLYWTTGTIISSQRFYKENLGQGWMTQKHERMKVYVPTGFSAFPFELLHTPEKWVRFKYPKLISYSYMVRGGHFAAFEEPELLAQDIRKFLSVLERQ
In words: Inhibition of human microsomal epoxide hydrolase. The procedure, abridged:
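Human mEH used as the counterscreen enzyme. Values come from one or two experiments, each in triplicate, with repeats within 20%.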

Assay [5] addresses T2, Bifunctional epoxide hydrolase 2. Briefly: Inhibition of human soluble epoxide hydrolase in HEK293 cells assessed as DHET production. Type of assay: cell-based. The procedure, abridged: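 Whole-cell 14,15-DHET production assay in HEK293 cells, run with or without 10% human serum. Values come from one or two experiments, each in triplicate, with repeats within 20%.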

Cytochrome P450 2C9, sequence (P11712 whole entry): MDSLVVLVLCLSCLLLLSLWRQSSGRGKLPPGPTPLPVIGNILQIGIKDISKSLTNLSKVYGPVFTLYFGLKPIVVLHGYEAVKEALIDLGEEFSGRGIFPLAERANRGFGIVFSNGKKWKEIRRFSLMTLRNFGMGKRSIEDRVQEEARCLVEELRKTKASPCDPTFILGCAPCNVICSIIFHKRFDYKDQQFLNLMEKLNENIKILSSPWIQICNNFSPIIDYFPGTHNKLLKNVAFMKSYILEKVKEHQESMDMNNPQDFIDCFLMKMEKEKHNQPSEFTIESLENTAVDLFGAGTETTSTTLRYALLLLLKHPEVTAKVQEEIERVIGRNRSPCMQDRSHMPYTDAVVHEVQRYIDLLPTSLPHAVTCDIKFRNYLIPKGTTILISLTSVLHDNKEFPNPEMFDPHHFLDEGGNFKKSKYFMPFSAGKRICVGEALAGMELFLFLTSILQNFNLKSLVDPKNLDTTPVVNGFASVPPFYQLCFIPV

In the case of `CC1(c2ccccc2)CCCN(C(=O)Nc2ccc(-c3ccccc3)cc2)C1` (stereo not drawn), the IC50 against Cytochrome P450 2C9 was less than 10 µM; in [1], 0.006 µM; at Cytochrome P450 2D6, greater than 10 µM; against Cytochrome P450 3A4, greater than 10 µM; in assay [2], 0.007 µM; in [3] it was less than 10 µM. The IC50 was found to be 21 µM in [4] and 0.9 µM at L-type calcium channel.
Turning to `COC(=O)CCC1(c2ccccc2)CCCN(C(=O)Nc2ccc(Cl)cc2)C1` (stereo not drawn), the IC50 is 0.003 µM in assay [1] and less than 0.001 µM in assay [2].
Take `O=C(O)CCC1(c2ccccn2)CCCN(C(=O)Nc2ccc(Cl)cc2)C1` (stereo not drawn): the IC50 on Cytochrome P450 2C9 is greater than 10 µM; in [1] it was 0.29 µM; against Cytochrome P450 2D6, greater than 10 µM; against Cytochrome P450 3A4, greater than 10 µM; in assay [2], 0.019 µM; in assay [3], greater than 10 µM. Also, the IC50 (in assay [4]; at L-type calcium channel) was greater than 30 µM in each case.
On to `CCN(CC)C(=O)CCC1(c2ccccc2)CCCN(C(=O)Nc2ccc(Cl)cc2)C1` (stereo not drawn), for which the IC50 against Cytochrome P450 2C9 is greater than 10 µM; in assay [1], 0.031 µM; against Cytochrome P450 2D6, greater than 10 µM; at Cytochrome P450 3A4 it was less than 10 µM; in assay [2], 0.003 µM; in [3], greater than 10 µM. Moreover, the IC50 was 6 µM in assay [4] and 1 µM at L-type calcium channel.
`CC1(c2ccccc2)CCCN(C(=O)Nc2ccncc2)C1` (stereo not drawn): the IC50 was greater than 100 µM against Epoxide hydrolase 1; greater than 10 µM against Cytochrome P450 2C9; 0.349 µM in assay [1]; greater than 10 µM at Cytochrome P450 2D6; less than 10 µM on Cytochrome P450 3A4; 0.55 µM in assay [2]. Besides, the IC50 in [3] was greater than 10 µM; in assay [4], 5 µM; at L-type calcium channel, 15 µM.
Regarding `CC1(c2ccccc2)CCCN(C(=O)NCCCc2cccnc2)C1` (stereo not drawn), the IC50 is 3 µM at Epoxide hydrolase 1; greater than 10 µM against Cytochrome P450 2C9; 0.008 µM in assay [5]; greater than 10 µM against Cytochrome P450 2D6; less than 10 µM at Cytochrome P450 3A4; 0.007 µM in assay [2]. Moreover, the IC50 in assay [4] worked out at 5 µM.
Regarding `O=C(CCC1(c2ccccc2)CCCN(C(=O)Nc2ccc(Cl)cc2)C1)N1CCOCC1` (stereo not drawn), the IC50 is greater than 10 µM against Cytochrome P450 2C9; less than 0.001 µM in [5]; 0.1 µM in assay [1]; greater than 10 µM on Cytochrome P450 2D6; greater than 10 µM at Cytochrome P450 3A4; 0.008 µM in [2]. In addition, the IC50 is greater than 10 µM in assay [3], 29 µM in assay [4] and 26 µM on L-type calcium channel.
With `CC1(c2ccccc2)CCCN(C(=O)NCc2ccc(-c3ccccc3C(F)(F)F)cc2)C1` (stereo not drawn), the IC50 is greater than 100 µM against Epoxide hydrolase 1; less than 10 µM at Cytochrome P450 2C9; 0.011 µM in assay [1]; greater than 10 µM against Cytochrome P450 2D6; less than 10 µM at Cytochrome P450 3A4; 0.008 µM in assay [2]. Besides, the IC50 in assay [3] is greater than 1 µM; in assay [4] it was 0.2 µM; on L-type calcium channel, 0.7 µM.
Regarding `O=C(O)CCC1(c2ccncc2)CCCN(C(=O)Nc2ccc(Cl)cc2)C1` (stereo not drawn), the IC50 is greater than 100 µM against Epoxide hydrolase 1; 10 µM against Cytochrome P450 2C9; 0.467 µM in [1]; greater than 10 µM at Cytochrome P450 2D6; greater than 10 µM at Cytochrome P450 3A4; 0.03 µM in [2]. For the same molecule, the IC50 in assay [3] is greater than 10 µM; in [4], greater than 30 µM; at L-type calcium channel, greater than 30 µM.
Turning to `O=C(O)CCC1(c2ccc(-c3ccccc3)cc2)CCCN(C(=O)Nc2ccc(OC(F)(F)F)cc2)C1` (stereo not drawn), the IC50 on Cytochrome P450 2C9 was less than 10 µM; in assay [5], less than 0.001 µM; in [1], 0.413 µM; against Cytochrome P450 2D6, greater than 10 µM; against Cytochrome P450 3A4 it was greater than 10 µM; in assay [3] it was less than 10 µM. For the same molecule, the IC50 in assay [4] is 21 µM; at L-type calcium channel it was greater than 30 µM.
Regarding `N#CCCC1(c2ccccc2)CCCN(C(=O)Nc2ccc(Cl)cc2)C1` (stereo not drawn), the IC50 against Epoxide hydrolase 1 was greater than 100 µM; against Cytochrome P450 2C9 it was greater than 10 µM; in [5], less than 0.001 µM; in [1], 0.016 µM; on Cytochrome P450 2D6, greater than 10 µM; against Cytochrome P450 3A4 it was greater than 10 µM. The IC50 in assay [3] is greater than 10 µM; in [4], 10 µM; at L-type calcium channel, 7 µM.
In the case of `CNC(=O)CCC1(c2ccccc2)CCCN(C(=O)Nc2ccc(Cl)cc2)C1` (stereo not drawn), the IC50 was greater than 100 µM at Epoxide hydrolase 1; 10 µM against Cytochrome P450 2C9; less than 0.001 µM in assay [5]; 0.032 µM in [1]; greater than 10 µM on Cytochrome P450 2D6; 10 µM at Cytochrome P450 3A4. Besides, the figures for the IC50 (in assay [3]; in [4]; at L-type calcium channel) were greater than 10 µM, 8 µM and 4 µM, respectively.
Regarding `O=C(O)CCC1(c2cccc(C(F)(F)F)c2)CCCN(C(=O)Nc2ccc(Cl)cc2)C1` (stereo not drawn), the IC50 at Epoxide hydrolase 1 is greater than 100 µM; against Cytochrome P450 2C9, greater than 10 µM; in assay [1] it was 0.176 µM; against Cytochrome P450 2D6 it was greater than 10 µM; against Cytochrome P450 3A4 it was greater than 10 µM; in [2], 0.012 µM. The results for the IC50 (in assay [3]; in [4]; at L-type calcium channel) were greater than 10 µM, greater than 30 µM and greater than 30 µM, respectively.
As for `CC1(c2ccccc2)CCCN(C(=O)NCCc2ccc3nccnc3c2)C1` (stereo not drawn), the IC50 was greater than 100 µM at Epoxide hydrolase 1; less than 10 µM at Cytochrome P450 2C9; 0.003 µM in [5]; 0.019 µM in assay [1]; 10 µM against Cytochrome P450 2D6; less than 10 µM against Cytochrome P450 3A4. In addition, the IC50 in [4] was 9 µM.
Take `O=C(O)CCCC1(c2ccccc2)CCCN(C(=O)Nc2ccc(Cl)cc2)C1` (stereo not drawn): the half-inhibitory concentration (IC50) against Epoxide hydrolase 1 was greater than 100 µM; against Cytochrome P450 2C9, greater than 10 µM; in [5], 0.006 µM; in assay [1] it was 0.176 µM; at Cytochrome P450 2D6, greater than 10 µM; against Cytochrome P450 3A4, greater than 10 µM. Further, the IC50 was greater than 10 µM in assay [3], greater than 30 µM in [4] and greater than 30 µM on L-type calcium channel.
With `O=C(CCC1(c2ccccc2)CCCN(C(=O)Nc2ccc(Cl)cc2)C1)Nc1nn[nH]n1` (stereo not drawn), the IC50 on Epoxide hydrolase 1 was greater than 100 µM; against Cytochrome P450 2C9, greater than 10 µM; in assay [5], 0.0014 µM; in [1], 0.034 µM; against Cytochrome P450 2D6, greater than 10 µM; on Cytochrome P450 3A4 it was greater than 10 µM. For the same molecule, the IC50 stood at 0.0014 µM in [2] and 27 µM in [4].
In the case of `O=C(O)CCC1(c2cccnc2)CCCN(C(=O)Nc2ccc(Cl)cc2)C1` (stereo not drawn), the IC50 on Cytochrome P450 2C9 was greater than 10 µM; in [1] it was 0.331 µM; against Cytochrome P450 2D6, greater than 10 µM; at Cytochrome P450 3A4, greater than 10 µM; in [2] it was 0.028 µM; in [3], greater than 10 µM. The IC50 (in assay [4]; at L-type calcium channel) was greater than 30 µM throughout.
In the case of `CC1(c2ccccc2)CCCN(C(=O)NCc2ccc(-c3cccc(Cl)c3)cc2)C1` (stereo not drawn), the IC50 against Epoxide hydrolase 1 is 22 µM; in assay [1], 0.007 µM; on Cytochrome P450 3A4, less than 10 µM; in assay [2] it was 0.014 µM; in assay [4] it was 2 µM.
As for `CC1(c2ccccc2)CCCN(C(=O)Nc2noc3ccccc23)C1` (stereo not drawn), the IC50 at Cytochrome P450 2C9 is less than 10 µM; in [1] it was 0.207 µM; on Cytochrome P450 2D6 it was greater than 10 µM; against Cytochrome P450 3A4, greater than 10 µM; in [3] it was less than 10 µM; in assay [4] it was 18 µM. Also, the IC50 on L-type calcium channel worked out at 19 µM.
